Each structure is given as a SMILES string. Activity calls are given as the source filed them. The rule behind the calls is not given here. Some results are limits rather than exact numbers.

The subject of series [1] is Plasmodium falciparum. Briefly: Antimalarial activity against drug-sensitive Plasmodium falciparum 3D7 infected in human erythrocytes after 96 hrs by SYBR Green I-based fluorescence assay. It is filed as functional, organism-based. The following applies: 3D7, 96 h. Put shortly:
(§1)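 Ring-stage cultures synchronized with 10% D-sorbitol, grown in O+ human erythrocytes in RPMI-1640 with HEPES, hypoxanthine, glucose, gentamycin and Albumax II under 5% CO2/5% O2/90% N2 at 37°C. Compounds in DMSO (<0.013%), serially diluted, added at 1% parasitemia, 2% hematocrit. Static 96 h incubation, then SYBR Green I lysis buffer for 1 h in dark. Fluorescence at ex 485/em 538 nm.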

Series [2] has as its system Plasmodium falciparum. Nature of the series: Antimalarial activity against antifolate-resistant Plasmodium falciparum W2 infected in human erythrocytes after 96 hrs by SYBR Green I-based fluorescence assay. The class given is functional, organism-based. The following applies: W2, 96 h. The essentials:
as §1

Series [3] has as its system Plasmodium falciparum. Briefly: Antimalarial activity against Plasmodium falciparum assessed as inhibition of DNA replication at 2 times IC50 after 72 hrs by FITC-SYBR Green I-based flow cytometry. The class given is functional, organism-based. For orientation: A flow cytometer gives signals particle by particle.
Series [4] concerns Plasmodium falciparum. Nature of the series: Antimalarial activity against Plasmodium falciparum 3D7 infected in human erythrocytes assessed as decrease in parasitemia at 2 times IC50 after 72 hrs by giemsa staining method. It is filed as functional, organism-based. Put shortly: (§2)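 P. falciparum 3D7 in O+ human erythrocytes, treated at 2xIC50 for 72 h. Parasitemia scored microscopically on Giemsa-stained smears, counting 100 parasites per slide 10x, alongside SYBR Green I DNA quantitation. Parasitemia compared at 0 h and 72 h. Three independent experiments in triplicate, mean ± S.E.; Student t-test, P<0.05.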

Series [5] deals with Plasmodium falciparum. Briefly: Antimalarial activity against Plasmodium falciparum 3D7 infected in human erythrocytes assessed as decrease in parasitemia at 2 times IC50 up to 72 hrs by SYBR Green I-based fluorescence assay in the presence of putrescine. The class given is functional, organism-based. The essentials: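 Early-ring 3D7 cultures treated at 2xIC50 with 1 mM putrescine added after 24 h or 48 h, then incubated a further 24 or 48 h. Parasitemia followed over 72 h by SYBR Green I lysis fluorescence, as in the MSF assay. At least three biological repeats in duplicate, mean ± S.E.; two-way ANOVA, P<0.05.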

The test system of series [6] is HepG2. Briefly: Cytotoxicity against human HepG2 cells after 48 hrs by lactate dehydrogenase assay. The class given is cell-based. The following applies: hepg2, 48 h. Put shortly:
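HepG2 cells in DMEM with 10% heat-inactivated FBS, 37°C, 5% CO2. Cells pelleted at 250xg, supernatant LDH activity read colorimetrically as NADH at 450 nm after 30 min at room temperature. Duplicate, at least two biological repeats, mean ± S.E.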

The test system of series [7] is Plasmodium falciparum. Briefly: Antimalarial activity against Plasmodium falciparum assessed as inhibition of nuclear division measuring 1N ring or trophozoite stage parasites at 2 times IC50 after 72 hrs by FITC-SYBR Green I-based flow cytometry (reference value: 28 %). The class given is functional. Also noted: scale not given: the % may be the effect or the level left.

Series [8] concerns Plasmodium falciparum. Nature of the series: Antimalarial activity against Plasmodium falciparum assessed as inhibition of nuclear division measuring 2N schizont stage parasites at 2 times IC50 after 72 hrs by FITC-SYBR Green I-based flow cytometry (reference value: 38 %). The class given is functional. Also noted: scale not given: the % may be the effect or the level left.
In series [9] the test system is Plasmodium falciparum. Briefly: Antimalarial activity against Plasmodium falciparum assessed as inhibition of nuclear division measuring >2N schizont stage parasites at 2 times IC50 after 72 hrs by FITC-SYBR Green I-based flow cytometry (reference value: 34 %). The class given is functional. Further details: scale not given: the % may be the effect or the level left.

In series [10] the test system is Plasmodium falciparum. Nature of the series: Antimalarial activity against Plasmodium falciparum assessed as increase in 1N ring or trophozoite stage parasites at 2 times IC50 after 72 hrs by FITC-SYBR Green I-based flow cytometry. The class given is functional, organism-based.
The test system of series [11] is Plasmodium falciparum. Briefly: Antimalarial activity against Plasmodium falciparum assessed as reduction in 2N schizont stage parasites at 2 times IC50 after 72 hrs by FITC-SYBR Green I-based flow cytometry. The class given is functional, organism-based.
Series [12] has as its system Plasmodium falciparum. Nature of the series: Antimalarial activity against Plasmodium falciparum assessed as reduction in >2N schizont stage parasites at 2 times IC50 after 72 hrs by FITC-SYBR Green I-based flow cytometry. It is filed as functional, organism-based.
Series [13] deals with Plasmodium falciparum. Briefly: Antimalarial activity against […] Plasmodium falciparum HB3 infected in human erythrocytes after 96 hrs by SYBR Green I-based fluorescence assay. It is filed as functional, organism-based. As to conditions: HB3, 96 h. Put shortly:
as §1

The test system of series [14] is Trypanosoma brucei. Briefly: Antitrypanosomal activity against Trypanosoma brucei. It is filed as functional, organism-based.
For series [15], the system named is Plasmodium falciparum. Nature of the series: Resistance ratio of IC50 for Plasmodium falciparum W2 to IC50 for Plasmodium falciparum 3D7. It is filed as functional. Put shortly:
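Ratio of W2 IC50 to 3D7 IC50, both from the 96 h SYBR Green I fluorescence assay.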

A short description of series [16]: Selectivity index, ratio of GI50 for human HepG2 cells to IC50 for Plasmodium falciparum 3D7. The class given is functional.
In series [17] the test system is Plasmodium falciparum. Nature of the series: Cytostatic activity against Plasmodium falciparum 3D7 infected in human erythrocytes at 2 times IC50 after 72 hrs by giemsa staining method. It is filed as functional, organism-based. The essentials: as §2

On to `Cl.Cl.S=C(NCCCNCCCCCCCNCCCNC(=S)NCC(c1ccccc1)c1ccccc1)NCC(c1ccccc1)c1ccccc1`, for which the IC50 turned out to be 405 nM in series [1] and 183 nM in series [2]. Besides, in series [3], the “DNA replication inhibition (active/inactive)” value is “Active”. For the same compound, the outcome in [4], in series [5], in series [10], in [11] and in series [12] was Active. The compound further came in with a GI50 in series [6] of 24700 nM. For the same compound, the Activity in series [7] was found to be 78%; in [8], 20%; in series [9], 2%.

For `N=C(NCCCNCCCCCCCNCCCNC(=N)NC(=N)NCCC(c1ccccc1)c1ccccc1)NC(=N)NCCC(c1ccccc1)c1ccccc1`, the IC50 worked out at 224 nM in series [13], 298 nM in series [1] and 90 nM in series [14].

`Cl.Cl.S=C(NCCCNCCCCNCCCNC(=S)NCc1ccccc1)NCc1ccccc1`: the 50% inhibitory concentration (IC50) was 355 nM in series [1] and 66 nM in series [2]. Further, in [15], the “Ratio IC50” value was 0.19. Also, the “DNA replication inhibition (active/inactive)” value in [3] was “inactive”. Moreover, the outcome in series [4], in [10], in [11] and in series [12] was inactive. Also, in series [6], the GI50 is over 200000 nM. In [16], the “Selectivity Index” value was over 500. In addition, the outcome in series [17] was Active.

As a reminder, the IC50 is the concentration that inhibits the measured activity by half. By GI50 is commonly meant the concentration giving 50% growth inhibition.

These data come from ChEMBL document CHEMBL1828516, “Discovery of novel alkylated (bis)urea and (bis)thiourea polyamine analogues with potent antimalarial activities” (J Med Chem, 2011).
